# Source: ChEMBL document CHEMBL4265871, “Novel alkylated azoles as potent antifungals” (Eur J Med Chem, 2017)
# Columns and labels:
# [1] = Selectivity index, ratio of EC50 for toxicity in human A549 cells to MIC50 for antifungal activity against ITC and FLC-resistant Candida albicans ATCC 1237; assay type: cell-based; conditions: read-out: Selectivity Index
# In short: (§1)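 Selectivity index is the EC50 against the mammalian line (A549 or BEAS-2B) divided by the MIC against the given fungal strain.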
# [2] = Selectivity index, ratio of EC50 for toxicity in human A549 cells to MIC50 for antifungal activity against Candida albicans ATCC 64124; assay type: cell-based; conditions: read-out: Selectivity Index; in short: as §1
# [3] = Selectivity index, ratio of EC50 for toxicity in human BEAS2B cells to MIC50 for antifungal activity against Aspergillus flavus ATCC MYA-3631; assay type: cell-based; conditions: read-out: Selectivity Index; in short: as §1
# Candida albicans [4] = test: Antifungal activity against Candida albicans ATCC 10231 incubated for 48 hrs by modified CLSI M27-A3 protocol based method; assay type: functional; conditions: ATCC 10231, 48 h
# In short: (§2)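 For C. albicans ATCC 10231, C. krusei ATCC 6258 and C. parapsilosis ATCC 22019, MIC-0 was read, meaning complete growth inhibition. For azole controls, MIC-2 (50% growth inhibition) was reported instead. Caspofungin and voriconazole were tested here; other controls came from earlier work.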
# [5] = Selectivity index, ratio of EC50 for toxicity in human BEAS2B cells to MIC50 for antifungal activity against Candida albicans ATCC 64124; assay type: cell-based; conditions: BEAS-2B cells, read-out: Selectivity Index; in short: as §1
# [6] = Selectivity index, ratio of EC50 for toxicity in human BEAS2B cells to MIC50 for antifungal activity against Aspergillus terreus ATCC MYA-3633; assay type: cell-based; conditions: read-out: Selectivity Index; in short: as §1
# [7] = Selectivity index, ratio of EC50 for toxicity in human BEAS2B cells to MIC50 for antifungal activity against ITC and FLC-resistant Candida albicans ATCC MYA-1003; assay type: cell-based; conditions: BEAS-2B cells, read-out: Selectivity Index; in short: as §1
# [8] = Toxicity in human A549 cells assessed as reduction in cell viability incubated for 24 hrs by resazurin dye based assay
# In short: (§3)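 Toxicity tested in the nucleated lines A549 and BEAS-2B to give EC50 values. Selectivity index is EC50 against the mammalian line divided by the MIC against a given fungal strain.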
# [9] = Selectivity index, ratio of EC50 for toxicity in human BEAS2B cells to MIC50 for antifungal activity against Candida glabrata ATCC 2001; assay type: cell-based; conditions: BEAS-2B cells, read-out: Selectivity Index; in short: as §1
# Candida albicans [10] = test: Antifungal activity against ITC and FLC-resistant Candida albicans ATCC 1237 incubated for 48 hrs by modified CLSI M27-A3 protocol based method; assay type: functional; conditions: ATCC 1237, 48 h
# In short: (§4)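 Because these Candida strains show trailing growth, MIC-2 was read, meaning 50% growth inhibition. Caspofungin and voriconazole were tested here; other controls came from earlier work.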
# [11] = Selectivity index, ratio of EC50 for toxicity in human BEAS2B cells to MIC50 for antifungal activity against ITC and FLC-susceptible Candida albicans ATCC MYA-2876; assay type: cell-based; conditions: BEAS-2B cells, read-out: Selectivity Index
# In short: (§5)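 Ratio of the compound's EC50 against BEAS-2B cells to its MIC against the named C. albicans strain. […] For C. albicans strains other than ATCC 10231, trailing growth meant MIC-2 was taken, meaning 50% growth inhibition.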
# [12] = Toxicity in human BEAS2B cells assessed as reduction in cell viability incubated for 24 hrs by resazurin dye based assay; conditions: BEAS-2B cells; in short: as §3
# [13] = Selectivity index, ratio of EC50 for toxicity in human A549 cells to MIC50 for antifungal activity against ITC and FLC-susceptible Candida albicans ATCC MYA-2876; assay type: cell-based; conditions: read-out: Selectivity Index; in short: as §1
# Candida albicans [14] = test: Antifungal activity against ITC and FLC-susceptible Candida albicans ATCC MYA-2876 incubated for 48 hrs by modified CLSI M27-A3 protocol based method; assay type: functional; conditions: ATCC MYA-2876, 48 h; in short: as §4
# Aspergillus nidulans = test: Antifungal activity against Aspergillus nidulans ATCC 38163 incubated for 48 hrs by CLSI M38-A2 protocol based method; assay type: functional; conditions: ATCC 38163, 48 h
# [15] = Selectivity index, ratio of EC50 for toxicity in human A549 cells to MIC50 for antifungal activity against ITC and FLC-resistant Candida albicans ATCC MYA-90819; assay type: cell-based; conditions: read-out: Selectivity Index; in short: as §1
# [16] = Selectivity index, ratio of EC50 for toxicity in human A549 cells to MIC50 for antifungal activity against ITC and FLC-susceptible Candida albicans ATCC MYA-2310; assay type: cell-based; conditions: read-out: Selectivity Index; in short: as §1
# [17] = Selectivity index, ratio of EC50 for toxicity in human A549 cells to MIC50 for antifungal activity against Candida krusei ATCC 6258; assay type: cell-based; conditions: read-out: Selectivity Index; in short: as §1
# Candida albicans [18] = test: Antifungal activity against ITC and FLC-resistant Candida albicans ATCC MYA-90819 incubated for 48 hrs by modified CLSI M27-A3 protocol based method; assay type: functional; conditions: ATCC MYA-90819, 48 h
# [19] = Selectivity index, ratio of EC50 for toxicity in human A549 cells to MIC50 for antifungal activity against Candida glabrata ATCC 2001; assay type: cell-based; conditions: read-out: Selectivity Index; in short: as §1
# Nakaseomyces glabratus = test: Antifungal activity against Candida glabrata ATCC 2001 incubated for 48 hrs by modified CLSI M27-A3 protocol based method; assay type: functional; conditions: ATCC 2001, 48 h
# [20] = Selectivity index, ratio of EC50 for toxicity in human BEAS2B cells to MIC50 for antifungal activity against Candida albicans ATCC 10231; assay type: cell-based; conditions: BEAS-2B cells, read-out: Selectivity Index; in short: as §1
# [21] = Selectivity index, ratio of EC50 for toxicity in human A549 cells to MIC50 for antifungal activity against Candida albicans ATCC 10231; assay type: cell-based; conditions: read-out: Selectivity Index; in short: as §1
# [22] = Selectivity index, ratio of EC50 for toxicity in human A549 cells to MIC50 for antifungal activity against Aspergillus terreus ATCC MYA-3633; assay type: cell-based; conditions: read-out: Selectivity Index; in short: as §1
# [23] = Selectivity index, ratio of EC50 for toxicity in human BEAS2B cells to MIC50 for antifungal activity against Aspergillus nidulans ATCC 38163; assay type: cell-based; conditions: read-out: Selectivity Index; in short: as §1
# Aspergillus flavus = test: Antifungal activity against Aspergillus flavus ATCC MYA-3631 incubated for 48 hrs by CLSI M38-A2 protocol based method; assay type: functional; conditions: ATCC MYA-3631, 48 h
# [24] = Selectivity index, ratio of EC50 for toxicity in human A549 cells to MIC50 for antifungal activity against ITC and FLC-resistant Candida albicans ATCC MYA-1003; assay type: cell-based; conditions: read-out: Selectivity Index; in short: as §1
# Candida albicans [25] = test: Antifungal activity against ITC and FLC-resistant Candida albicans ATCC MYA-1003 incubated for 48 hrs by modified CLSI M27-A3 protocol based method; assay type: functional; conditions: ATCC MYA-1003, 48 h; in short: as §4
# Aspergillus terreus = test: Antifungal activity against Aspergillus terreus ATCC MYA-3633 incubated for 48 hrs by CLSI M38-A2 protocol based method; assay type: functional; conditions: ATCC MYA-3633, 48 h
# [26] = Selectivity index, ratio of EC50 for toxicity in human A549 cells to MIC50 for antifungal activity against Aspergillus flavus ATCC MYA-3631; assay type: cell-based; conditions: read-out: Selectivity Index; in short: as §1
# Pichia kudriavzevii = test: Antifungal activity against Candida krusei ATCC 6258 incubated for 48 hrs by modified CLSI M27-A3 protocol based method; assay type: functional; conditions: ATCC 6258, 48 h; in short: as §2
# [27] = Selectivity index, ratio of EC50 for toxicity in human BEAS2B cells to MIC50 for antifungal activity against ITC and FLC-susceptible Candida albicans ATCC MYA-2310; assay type: cell-based; conditions: BEAS-2B cells, read-out: Selectivity Index; in short: as §5
# [28] = Selectivity index, ratio of EC50 for toxicity in human A549 cells to MIC50 for antifungal activity against Aspergillus nidulans ATCC 38163; assay type: cell-based; conditions: read-out: Selectivity Index; in short: as §1
# Candida albicans [29] = test: Antifungal activity against ITC and FLC-susceptible Candida albicans ATCC MYA-2310 incubated for 48 hrs by modified CLSI M27-A3 protocol based method; assay type: functional; conditions: ATCC MYA-2310, 48 h
# Candida albicans [30] = test: Antifungal activity against Candida albicans ATCC 64124 incubated for 48 hrs by modified CLSI M27-A3 protocol based method; assay type: functional; conditions: ATCC 64124, 48 h
# Candida parapsilosis = test: Antifungal activity against Candida parapsilosis ATCC 22019 incubated for 48 hrs by modified CLSI M27-A3 protocol based method; assay type: functional; conditions: Lodderomyces parapsilosis, ATCC 22019, 48 h; in short: as §2
# [31] = Selectivity index, ratio of EC50 for toxicity in human BEAS2B cells to MIC50 for antifungal activity against ITC and FLC-resistant Candida albicans ATCC 1237; assay type: cell-based; conditions: BEAS-2B cells, read-out: Selectivity Index; in short: as §1
# [32] = Selectivity index, ratio of EC50 for toxicity in human BEAS2B cells to MIC50 for antifungal activity against ITC and FLC-resistant Candida albicans ATCC MYA-90819; assay type: cell-based; conditions: BEAS-2B cells, read-out: Selectivity Index; in short: as §5
# [33] = Selectivity index, ratio of EC50 for toxicity in human BEAS2B cells to MIC50 for antifungal activity against Candida krusei ATCC 6258; assay type: cell-based; conditions: BEAS-2B cells, read-out: Selectivity Index; in short: as §1
smiles,measurement,setting,value
CC[C@@H]([C@H](C)O)n1ncn(-c2ccc(N3CCN(c4ccc(OC[C@@H]5CO[C@@](Cn6cncn6)(c6ccc(F)cc6F)C5)cc4)CC3)cc2)c1=O [POSACONAZOLE],selectivity ratio,[1],2
same,selectivity ratio,[2],1
same,selectivity ratio,[3],108
same,MIC50,Candida albicans [4],0.71 µM
same,selectivity ratio,[5],0.4
same,selectivity ratio,[6],54
same,selectivity ratio,[7],2
same,EC50 at 24 h,[8],37 µg/mL
same,selectivity ratio,[9],217
same,MIC50,Candida albicans [10],22.3 µM
same,selectivity ratio,[11],3
same,EC50 at 24 h,[12],26 µg/mL
same,selectivity ratio,[13],5
same,MIC50,Candida albicans [14],11.1 µM
same,MIC50,Aspergillus nidulans,0.28 µM
same,selectivity ratio,[15],1
same,selectivity ratio,[16],1
same,selectivity ratio,[17],617 to 1230
same,MIC50,Candida albicans [18],44.7 µM
same,selectivity ratio,[19],308
same,MIC50,Nakaseomyces glabratus,0.17 µM
same,selectivity ratio,[20],52
same,selectivity ratio,[21],74
same,selectivity ratio,[22],77
same,selectivity ratio,[23],133
same,MIC50,Aspergillus flavus,0.34 µM
same,selectivity ratio,[24],2
same,MIC50,Candida albicans [25],22.3 µM
same,MIC50,Aspergillus terreus,0.68 µM
same,selectivity ratio,[26],154
same,MIC50,Pichia kudriavzevii,0.09 µM
same,selectivity ratio,[27],1
same,selectivity ratio,[28],190
same,MIC50,Candida albicans [29],44.7 µM
same,MIC50,Candida albicans [30],> 89.2 µM
same,MIC50,Candida parapsilosis,< 0.04 µM
same,selectivity ratio,[31],2
same,selectivity ratio,[32],1
same,selectivity ratio,[33],433 to 867
